Assay results published in ChEMBL document CHEMBL5230178, “6-Bromoindirubin-3'-oxime derivatives are highly active colistin adjuvants against Klebsiella pneumoniae” (RSC Med Chem, 2023).
Calls of active or inactive are those of the source. The rule behind the calls is not given here.

Legend:
[1] = system: Klebsiella pneumoniae; assay: Potentiation of colistin-induced antibacterial activity against colistin resistant Klebsiella pneumoniae B9 assessed as colistin MIC at 5 uM incubated for 16 hrs by broth microdilution method; format: functional
Outline: (§1)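 Bacteria grown 6 h in CAMHB, diluted to 5×10^5 CFU/mL. Fixed adjuvant concentration added from DMSO stock; an undosed aliquot gives the colistin MIC alone. Colistin serially two-fold diluted in the compound-dosed suspension. MIC taken at 90% growth inhibition versus untreated wells. Fold change is colistin MIC alone over MIC with adjuvant. Duplicate, repeated at least twice.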

[2] = system: Klebsiella pneumoniae; assay: Antibacterial activity against Klebsiella pneumoniae B9 assessed as inhibition of bacterial growth incubated for 16 hrs by broth microdilution method; format: functional
Outline: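 Broth microdilution in CAMHB. Six-hour culture diluted to 5×10^5 CFU/mL, compound added from DMSO stock, two-fold serial dilution. MIC is the lowest concentration giving 90% growth inhibition versus untreated wells. Run in duplicate, repeated at least twice.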

[3] = system: Klebsiella pneumoniae; assay: Potentiation of colistin-induced antibacterial activity against colistin-resistant Klebsiella pneumoniae B9 assessed as fold change in colistin MIC at 5 uM incubated for 16 hrs by broth microdilution method; format: functional; outline: as §1
[4] = system: Klebsiella pneumoniae; assay: Potentiation of colistin-induced antibacterial activity against colistin-resistant Klebsiella pneumoniae B9 assessed as fold change in colistin MIC at 3 uM incubated for 16 hrs by broth microdilution method; format: functional; outline: as §1
[5] = system: Klebsiella pneumoniae; assay: Potentiation of colistin-induced antibacterial activity against colistin-resistant Klebsiella pneumoniae B9 assessed as colistin MIC at 3 uM incubated for 16 hrs by broth microdilution method; format: functional; outline: as §1
[6] = system: Klebsiella pneumoniae; assay: Potentiation of colistin-induced antibacterial activity against colistin-resistant Klebsiella pneumoniae B9 assessed as colistin MIC at 1 uM incubated for 16 hrs by broth microdilution method; format: functional; outline: as §1
[7] = system: Klebsiella pneumoniae; assay: Potentiation of colistin-induced antibacterial activity against colistin resistant Klebsiella pneumoniae I2 assessed as colistin MIC at 5 uM incubated for 16 hrs by broth microdilution method; format: functional; outline: as §1
[8] = system: Klebsiella pneumoniae; assay: Potentiation of colistin-induced antibacterial activity against colistin resistant Klebsiella pneumoniae F2210291 harbouring mcr-1 gene assessed as colistin MIC at 5 uM incubated for 16 hrs by broth microdilution method; format: functional; outline: as §1
[9] = system: Escherichia coli; assay: Potentiation of colistin-induced antimicrobial activity against colistin resistant Escherichia coli 25922 harbouring mcr-1 gene assessed as colistin MIC at 5 uM incubated for 16 hrs by broth microdilution method; format: functional; outline: as §1
[10] = system: Klebsiella pneumoniae; assay: Potentiation of colistin-induced antibacterial activity against colistin resistant Klebsiella pneumoniae C3 assessed as colistin MIC at 5 uM incubated for 16 hrs by broth microdilution method; format: functional; outline: as §1
[11] = system: Klebsiella pneumoniae; assay: Potentiation of colistin-induced antibacterial activity against colistin resistant Klebsiella pneumoniae F9 assessed as colistin MIC at 5 uM incubated for 16 hrs by broth microdilution method; format: functional; outline: as §1
[12] = system: Acinetobacter baumannii; assay: Antimicrobial activity against colistin resistant Acinetobacter baumannii 3941 assessed as inhibition of microbial growth incubated for 16 hrs by broth microdilution method; format: functional, organism-based
Outline: (§2)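 Bacteria grown 6 h in cation-adjusted Mueller Hinton broth (CAMHB), subcultured to 5×10^5 CFU/mL. Compound added from DMSO stock and serially two-fold diluted in the culture. Incubated stationary at 37 °C for 16 h. MIC taken as the lowest concentration giving 90% growth inhibition versus untreated wells. Duplicate, repeated at least twice.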

[13] = system: Pseudomonas aeruginosa; assay: Potentiation of colistin-induced antimicrobial activity against colistin-resistant Pseudomonas aeruginosa TRPA 162 assessed as colistin MIC at 5 uM incubated for 16 hrs by broth microdilution method; format: functional; outline: as §1
[14] = system: Acinetobacter baumannii; assay: Potentiation of colistin-induced antimicrobial activity against colistin resistant Acinetobacter baumannii 3941 assessed as assessed as colistin MIC at 5 uM incubated for 16 hrs by broth microdilution method; format: functional; outline: as §1
[15] = system: Escherichia coli; assay: Antimicrobial activity against colistin resistant Escherichia coli 25922 harbouring mcr-1 gene assessed as inhibition of microbial growth incubated for 16 hrs by broth microdilution method; format: functional, organism-based; outline: as §2
[16] = system: Pseudomonas aeruginosa; assay: Antimicrobial activity against colistin resistant Pseudomonas aeruginosa TRPA 162 assessed as inhibition of microbial growth incubated for 16 hrs by broth microdilution method; format: functional, organism-based; outline: as §2
[17] = system: Klebsiella pneumoniae; assay: Potentiation of colistin-induced antibacterial activity against colistin-resistant Klebsiella pneumoniae B9 assessed as fold change in colistin MIC at 1 uM incubated for 16 hrs by broth microdilution method; format: functional; outline: as §1

## O=C1Nc2ccccc2/C1=C1/Nc2c(Cl)cccc2/C1=N\O
[1]
  MIC: > 16 µg/mL
[2]
  MIC: > 200 µM

## COc1ccc2c(c1)NC(=O)/C2=C1\Nc2ccccc2\C1=N/O
[1]
  MIC: > 16 µg/mL
[2]
  MIC: > 200 µM

## O=C1Nc2cc(Br)ccc2/C1=C1/Nc2ccc(Br)cc2/C1=N\O
[3]
  fold change (FC): 128
[1]
  MIC: 4 µg/mL
[2]
  MIC: > 200 µM

## O=C1Nc2ccc(Cl)cc2/C1=C1/Nc2ccccc2/C1=N\O
[1]
  MIC: > 16 µg/mL
[2]
  MIC: > 200 µM

## O=C1Nc2cc(Br)ccc2/C1=C1/Nc2ccc(F)cc2/C1=N\O
[3]
  fold change (FC): 256
[4]
  fold change (FC): 16
[5]
  MIC: 32 µg/mL
[1]
  MIC: 2 µg/mL
[6]
  MIC: > 64 µg/mL
[2]
  MIC: > 200 µM

## O=C1Nc2cc(Br)ccc2/C1=C1/Nc2c(F)cccc2/C1=N\O
[7]
  MIC: 4 µg/mL
[8]
  MIC: 2 µg/mL
[9]
  MIC: 2 µg/mL
[10]
  MIC: 4 µg/mL
[3]
  fold change (FC): 256
[11]
  MIC: 4 µg/mL
[4]
  fold change (FC): 256
[12]
  Activity: inactive
[5]
  MIC: 2 µg/mL
[13]
  MIC: > 16 µg/mL
[14]
  MIC: > 16 µg/mL
[15]
  Activity: inactive
[16]
  Activity: inactive
[1]
  MIC: 2 µg/mL
[6]
  MIC: > 64 µg/mL
[2]
  MIC: > 200 µM

## Cc1cccc2c1NC(=C1\C(=O)Nc3cc(Br)ccc31)/C2=N/O
[3]
  fold change (FC): 128
[1]
  MIC: 4 µg/mL
[2]
  MIC: > 200 µM

## Cc1ccc2c(c1)NC(=O)/C2=C1\Nc2ccccc2\C1=N/O
[1]
  MIC: > 16 µg/mL
[2]
  MIC: > 200 µM

## O=C1Nc2cc(C(F)(F)F)ccc2/C1=C1/Nc2ccccc2/C1=N\O
[3]
  fold change (FC): 64
[1]
  MIC: 8 µg/mL
[2]
  MIC: > 200 µM

## O=C1Nc2cc(Br)ccc2/C1=C1/Nc2ccc(-c3ccccc3)cc2/C1=N\O
[1]
  MIC: > 16 µg/mL
[2]
  MIC: > 200 µM

## O=C1Nc2cc(Br)ccc2/C1=C1/Nc2c(cccc2-c2ccccc2)/C1=N\O
[1]
  MIC: > 16 µg/mL
[2]
  MIC: > 200 µM

## O=C1Nc2ccc(Br)cc2/C1=C1/Nc2ccccc2/C1=N\O [INDIRUBIN 2]
[1]
  MIC: > 16 µg/mL
[2]
  MIC: > 200 µM

## O=C1Nc2cc(Br)ccc2/C1=C1/Nc2cc(F)ccc2/C1=N\O
[1]
  MIC: > 16 µg/mL
[2]
  MIC: > 200 µM

## O=C1Nc2cc(Br)ccc2/C1=C1/Nc2c(Br)cccc2/C1=N\O
[7]
  MIC: 4 µg/mL
[8]
  MIC: 2 µg/mL
[9]
  MIC: 1 µg/mL
[10]
  MIC: 4 µg/mL
[3]
  fold change (FC): 512
[11]
  MIC: 4 µg/mL
[4]
  fold change (FC): 256
[12]
  Activity: inactive
[5]
  MIC: 2 µg/mL
[13]
  MIC: > 16 µg/mL
[14]
  MIC: > 16 µg/mL
[15]
  Activity: inactive
[16]
  Activity: inactive
[17]
  fold change (FC): 16
[1]
  MIC: 1 µg/mL
[6]
  MIC: 32 µg/mL
[2]
  MIC: > 200 µM

## O=C1Nc2cc(Br)ccc2/C1=C1/Nc2ccccc2/C1=N\O [6BIO]
[7]
  MIC: 8 µg/mL
[8]
  MIC: 2 µg/mL
[9]
  MIC: 2 µg/mL
[10]
  MIC: 4 µg/mL
[3]
  fold change (FC): 512
[11]
  MIC: 4 µg/mL
[4]
  fold change (FC): 16
[12]
  Activity: inactive
[5]
  MIC: 32 µg/mL
[13]
  MIC: > 16 µg/mL
[14]
  MIC: > 16 µg/mL
[15]
  Activity: inactive
[16]
  Activity: inactive
[1]
  MIC: 1 µg/mL
[6]
  MIC: > 64 µg/mL
[2]
  MIC: > 200 µM
